Laboratory results taken from ChEMBL document CHEMBL5329211, “Selective isoxazolopyrimidine PAT1 (SLC26A6) inhibitors for therapy of intestinal disorders” (RSC Med Chem, 2023).
The source made the active and inactive calls. The rule behind the calls is not given here.

Columns and labels:
[1] = molecular target: Solute carrier family 26 member 6 (Mus musculus) (UniProt Q8CIW6); assay: Inhibition of SLC26A6 (unknown origin) expressed in rat FRT cells coexpressing YFP halide-sensing protein assessed as iodide-chloride exchange incubated for 2 sec by fluorescence quenching analysis
Solute carrier family 26 member 6 (Mus musculus), sequence (Q8CIW6 whole entry, looked up): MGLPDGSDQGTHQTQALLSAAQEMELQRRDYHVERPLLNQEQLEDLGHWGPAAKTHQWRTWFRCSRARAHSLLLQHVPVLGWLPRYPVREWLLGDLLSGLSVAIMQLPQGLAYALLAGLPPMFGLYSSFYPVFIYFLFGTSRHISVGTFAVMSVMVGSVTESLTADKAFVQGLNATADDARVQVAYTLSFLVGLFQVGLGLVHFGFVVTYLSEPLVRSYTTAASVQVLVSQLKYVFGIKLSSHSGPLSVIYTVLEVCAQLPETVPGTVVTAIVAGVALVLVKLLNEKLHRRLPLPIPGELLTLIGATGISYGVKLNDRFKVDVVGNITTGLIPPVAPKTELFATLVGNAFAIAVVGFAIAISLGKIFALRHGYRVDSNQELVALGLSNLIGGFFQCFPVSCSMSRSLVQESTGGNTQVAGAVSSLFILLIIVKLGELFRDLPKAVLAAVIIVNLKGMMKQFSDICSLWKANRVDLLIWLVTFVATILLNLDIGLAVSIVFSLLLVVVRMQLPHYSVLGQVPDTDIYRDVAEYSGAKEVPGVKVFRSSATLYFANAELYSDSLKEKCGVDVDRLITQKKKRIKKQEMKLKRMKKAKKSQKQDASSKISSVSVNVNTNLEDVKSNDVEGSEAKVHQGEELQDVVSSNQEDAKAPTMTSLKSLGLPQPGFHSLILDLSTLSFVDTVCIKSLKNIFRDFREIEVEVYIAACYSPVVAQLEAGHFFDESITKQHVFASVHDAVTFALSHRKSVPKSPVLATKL

[2] = molecular target: Solute carrier family 26 member 6 (Mus musculus) (UniProt Q8CIW6); assay: Inhibition of SLC26A6 (unknown origin) expressed in rat FRT cells coexpressing YFP halide-sensing protein assessed as iodide-chloride exchange at 25 uM incubated for 2 sec by fluorescence quenching analysis relative to control
Mus musculus = assay: In vivo inhibition of PAT1 in intestinal closed-loop CD-1 mouse model assessed as reduction in loop weight/length ratio in ileum measured for 30 mins; type: functional
Procedure, shortened: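 Mice (wild-type CD1 or homozygous F508del CF, 10-16 wk, both sexes) fasted 24 h with free access to 5% dextrose water. Under isoflurane at 36-38 °C, 2-3 ileal loops (2-3 cm) were tied off and injected with 100 µL PBS pH 7.4 containing 30 µM inhibitor, 10 µM tenapanor or 0.1% DMSO vehicle. Loops removed at 0 or 30 min in separate mice; length and weight measured for fluid absorption. One-way ANOVA with Newman-Keuls.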

Row | SMILES | IC50 [1] | other results
1 | CCOC(=O)c1nc(N2CCN(c3cccc(Cl)c3)CC2)c2c(C)noc2n1 | 2600 nM | 
2 | CCOC(=O)c1nc(NCc2cc(OC)ccc2OC)c2c(CC)noc2n1 | 3700 nM | 
3 | CCOC(=O)c1nc(NCC(C)OC)c2c(-c3ccc(F)cc3)noc2n1 (stereo not drawn) | 5100 nM | 
4 | CCOC(=O)c1nc(NCCc2ccccc2Cl)c2c(CC)noc2n1 | 5200 nM | 
5 | CCOC(=O)c1nc(NCc2cccc(Br)c2)c2c(-c3ccc(F)cc3)noc2n1 |  | inhibition [2]: < 25%
6 | CCOC(=O)c1nc(NCc2ccccc2OCC)c2c(C)noc2n1 |  | inhibition [2]: < 25%
7 | CCOC(=O)c1nc(NCCc2cccs2)c2c(CC)noc2n1 | 1600 nM | 
8 | CCOC(=O)c1nc(NCc2ccccc2OC)c2c(CC)noc2n1 | 1900 nM | 
9 | CCOC(=O)c1nc(NCc2ccc(C)cc2)c2c(CC)noc2n1 | 3800 nM | 
10 | CCOC(=O)c1nc(Nc2cccc(C)c2C)c2c(C)noc2n1 | 1200 nM | 
11 | CN1Cc2c(Cl)cc(Cl)cc2[C@H](c2cccc(S(=O)(=O)NCCOCCOCCNC(=O)NCCCCNC(=O)NCCOCCOCCNS(=O)(=O)c3cccc([C@@H]4CN(C)Cc5c(Cl)cc(Cl)cc54)c3)c2)C1 |  | inhibition (Mus musculus): Active
12 | CCOC(=O)c1nc(NCCc2ccco2)c2c(C)noc2n1 | 2400 nM | 
13 | CCOC(=O)c1nc(NCc2ccc(F)cc2)c2c(CC)noc2n1 | 3200 nM | 
14 | CCOC(=O)c1nc(NCCC(C)C)c2c(C)noc2n1 | 2300 nM | 
15 | CCOC(=O)c1nc(NCc2cc(Br)ccc2OC)c2c(CC)noc2n1 | 2500 nM | 
16 | CCOC(=O)c1nc(NCc2cccnc2)c2c(-c3ccc(F)cc3)noc2n1 | 3400 nM | 
17 | CCOC(=O)c1nc(NCc2ccccc2F)c2c(CC)noc2n1 | 5200 nM | 
18 | CCOC(=O)c1nc(NCCc2ccsc2)c2c(C)noc2n1 | 1800 nM | 
19 | CCOC(=O)c1nc(NCc2cc(C)ccc2C)c2c(C)noc2n1 | 1500 nM | 
20 | CCOC(=O)c1nc(NCc2ccc(Cl)cc2)c2c(CC)noc2n1 | 3400 nM | 
21 | CCOC(=O)c1nc(NCCc2ccc(Cl)cc2)c2c(CC)noc2n1 | 5200 nM | 
22 | CCOC(=O)c1nc(NCCc2ccco2)c2c(CC)noc2n1 | 1400 nM | 

Second part, led by results:

Row | IC50 [1] | SMILES | other results
23 | 4400 nM | CCOC(=O)c1nc(NCc2cccc(OC)c2)c2c(C)noc2n1 | 
24 | 17200 nM | CCOC(=O)c1nc(NCc2ccccc2OC)c2c(C)noc2n1 | 
25 | 4300 nM | CCOC(=O)c1nc(NCc2ccccc2)c2c(CC)noc2n1 | 
26 | 3200 nM | CCOC(=O)c1nc(NCCc2ccccc2)c2c(CC)noc2n1 | 
27 | 2000 nM | CCOC(=O)c1nc(NCc2ccc(OCC)cc2)c2c(C)noc2n1 | 
28 | 1100 nM | CCOC(=O)c1nc(NCc2ccccc2F)c2c(C)noc2n1 | 
29 | 5700 nM | CCCOc1ccc(CNc2nc(C(=O)OCC)nc3onc(C)c23)cc1 | 
30 | 6500 nM | CCOC(=O)c1nc(NCc2ccc(OC(C)C)cc2)c2c(C)noc2n1 | 
31 | 3700 nM | CCOC(=O)c1nc(Nc2ccccc2C)c2c(C)noc2n1 | 
32 | 2300 nM | CCOC(=O)c1nc(NCc2ccc(F)cc2)c2c(C)noc2n1 | 
33 | 2200 nM | CCOC(=O)c1nc(NCc2cccc(F)c2)c2c(C)noc2n1 | 
34 | 1100 nM | CCOC(=O)c1nc(NCc2ccccc2Cl)c2c(C)noc2n1 | 
35 | 1800 nM | CCOC(=O)c1nc(NCc2ccccc2)c2c(C)noc2n1 | 
36 | 2600 nM | CCOC(=O)c1nc(NCc2ccc(SC)cc2)c2c(C)noc2n1 | 
37 | 1100 nM | CCOC(=O)c1nc(NCc2cccc(Br)c2)c2c(C)noc2n1 | 
38 | 1100 nM | CCOC(=O)c1nc(NCc2cccc(C)c2)c2c(C)noc2n1 | 
